Laboratory results as given in ChEMBL document CHEMBL2413003, “3-Carboxamido-5-aryl-isoxazoles as new CB2 agonists for the treatment of colitis” (Bioorg Med Chem, 2013).
pEC50, pKi: −log10 of the molar value. The source made the active and inactive calls. The calls are words filed in the database; no cut-off is given here.

Experiments:
[1] = target: T1, Cannabinoid receptor 2 (Homo sapiens, UniProt P34972); experiment: Displacement of [3H]-CP55,940 from human CB2 receptor expressed in CHO membranes after 1 hr by liquid scintillation counting; type: cell membranes
T1 sequence (P34972 whole entry): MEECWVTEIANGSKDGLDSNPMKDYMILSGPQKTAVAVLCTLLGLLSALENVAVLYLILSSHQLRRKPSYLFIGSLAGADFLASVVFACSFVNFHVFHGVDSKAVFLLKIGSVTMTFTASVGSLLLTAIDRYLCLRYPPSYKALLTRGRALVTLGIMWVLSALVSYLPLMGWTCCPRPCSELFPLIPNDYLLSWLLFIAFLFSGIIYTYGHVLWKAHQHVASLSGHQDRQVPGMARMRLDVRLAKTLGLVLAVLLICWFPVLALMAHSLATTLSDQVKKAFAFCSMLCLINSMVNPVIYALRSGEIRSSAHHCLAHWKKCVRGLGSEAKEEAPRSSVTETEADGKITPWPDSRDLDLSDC
Outline: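 0.5 nM [3H]-CP-55,940 on 6 µg hCB2-CHO membranes in 20 mM Hepes, 5 mM MgCl2, 1 mM EDTA, 0.3% BSA, pH 7.4, 1 h at 30 °C. Filtered over GF/C and counted by scintillation. Nonspecific binding with 5 µM (R)-(+)-WIN 55,212-2; DMSO <0.1%. Screened first at 10 µM; Ki by nonlinear regression of competition curves where displacement >60%; ≥4 experiments in duplicate.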

[2] = target: T1, Cannabinoid receptor 2; experiment: Agonist activity at human CB2 receptor expressed in CHO membranes assessed as [35S]-GTPgammaS binding after 1 hr; type: functional, cell membranes
Outline: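 hCB2-CHO membranes (10 µg protein) in 20 mM Hepes, 10 mM MgCl2, 100 mM NaCl, 0.1% BSA, pH 7.4, with 30 µM GDP. Started with 0.1 nM [35S]-GTPγS (final) and run 1 h at 30 °C, then filtered and counted. Nonspecific binding taken with 100 µM Gpp(NH)p; basal activity set at 100%. EC50 and Emax by nonlinear regression, ≥4 experiments in duplicate.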

[3] = species on record: Homo sapiens; experiment: Selectivity ratio of Ki for human CB1 receptor expressed in CHO membranes to Ki for human CB2 receptor expressed in CHO membranes; type: cell membranes
[4] = system: HT-29; experiment: Antiproliferative activity against human HT-29 cells at 10 uM after 72 hrs by MTS assay; type: cell-based; settings: ht-29, 72 h
Outline: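 HT29 cells grown in DMEM-Glutamax with 10% FBS and penicillin/streptomycin, 37 °C, 5% CO2. Plated at 3000 cells/well in triplicate, left 24 h, then exposed to 10 µM compound (<0.1% DMSO) for 72 h. Growth read by colorimetric MTS reduction to formazan, given as % proliferation inhibition; ≥4 experiments in duplicate.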

[5] = target: Cannabinoid receptor 1 (Homo sapiens, UniProt P21554); experiment: Displacement of [3H]-SR141716A from human CB1 receptor expressed in CHO membranes after 1 hr by liquid scintillation counting; type: cell membranes
Chain of Cannabinoid receptor 1 (P21554 whole entry, looked up): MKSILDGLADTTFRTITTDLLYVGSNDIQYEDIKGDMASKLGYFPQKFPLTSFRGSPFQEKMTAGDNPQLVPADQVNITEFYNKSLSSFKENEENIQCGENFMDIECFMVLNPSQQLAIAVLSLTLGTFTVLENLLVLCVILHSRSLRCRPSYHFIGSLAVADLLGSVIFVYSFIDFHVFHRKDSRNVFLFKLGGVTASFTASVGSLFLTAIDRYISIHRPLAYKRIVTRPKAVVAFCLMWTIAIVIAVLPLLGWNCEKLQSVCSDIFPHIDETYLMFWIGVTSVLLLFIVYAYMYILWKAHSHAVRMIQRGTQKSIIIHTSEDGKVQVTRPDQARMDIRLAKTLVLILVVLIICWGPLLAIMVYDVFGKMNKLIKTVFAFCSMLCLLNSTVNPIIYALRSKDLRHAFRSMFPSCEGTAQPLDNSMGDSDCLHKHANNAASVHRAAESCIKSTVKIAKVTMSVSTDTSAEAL

[6] = system: Mus musculus; experiment: Toxicity in DSS-induced acute colitis C57/Bl6 mouse model assessed as rovert reactions at 10 mg/kg, ip qd for 7 days measured after 7 days; type: organism-based; parameters: dose 10 mg/kg, route intraperitoneal; settings: in vivo, 168 h
[7] = system: Mus musculus; experiment: Anticolitis activity in DSS-induced acute colitis C57/Bl6 mouse model assessed as reduction in ratio of Kc mRNA to POLR2A mRNA level at 10 mg/kg, ip qd for 7 days measured after 7 days by RT-PCR analysis (reference value: 68.9 +/-9.8 no unit ); type: functional; settings: route intraperitoneal
[8] = system: Mus musculus; experiment: Anticolitis activity in DSS-induced acute colitis C57/Bl6 mouse model assessed as reduction in ratio of IL-1beta mRNA to POLR2A mRNA level at 10 mg/kg, ip qd for 7 days measured after 7 days by RT-PCR analysis (reference value: 105.1 +/-17.0 no unit ); type: functional; settings: route intraperitoneal
[9] = system: Mus musculus; experiment: Anticolitis activity in DSS-induced acute colitis C57/Bl6 mouse model assessed as effect on TNF-alpha levels at 10 mg/kg, ip qd for 7 days measured after 7 days by RT-PCR analysis relative to vehicle-treated control; type: functional, organism-based; parameters: dose 10 mg/kg
[10] = system: Mus musculus; experiment: Anticolitis activity in DSS-induced acute colitis C57/Bl6 mouse model assessed as reduction in colon inflammation at 10 mg/kg, ip qd for 7 days measured after 7 days by histological analysis relative to vehicle-treated control; type: functional, organism-based; parameters: dose 10 mg/kg
Outline: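 In DSS-colitic male C57BL6 mice given 10 mg/kg ip daily for 7 days in cyclodextrin vehicle, May-Grünwald-Giemsa-stained distal colon sections were scored for inflammatory infiltrate (0–3) and tissue damage (0–3), n = 10.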

[11] = system: Mus musculus; experiment: Anticolitis activity in DSS-induced acute colitis C57/Bl6 mouse model assessed as increase in colon length at 10 mg/kg, ip qd for 7 days measured after 7 days (reference value: 4.6 +/- 0.2 cm); type: functional; settings: route intraperitoneal
[12] = system: Mus musculus; experiment: Anticolitis activity in DSS-induced acute colitis C57/Bl6 mouse model assessed as reduction in disease activity index at 10 mg/kg, ip qd for 7 days measured after 7 days relative to vehicle-treated control; type: functional, organism-based; parameters: dose 10 mg/kg
[13] = system: Mus musculus; experiment: Anticolitis activity in DSS-induced acute colitis C57/Bl6 mouse model assessed as change in body weight at 10 mg/kg, ip qd for 7 days measured after 7 days (reference value: 83.1 +/- 2.2 %); type: functional; settings: route intraperitoneal

SMILES | pKi [1] | pEC50 [2] | Ratio Ki [3] | Activity [4] | pKi [5] | further results
CCCCCOc1ccccc1-c1cc(C(=O)Nc2cccc3ccccc23)no1 | < 6.00 | – | – | – | – | –
CCCCCOc1ccccc1-c1cc(C(=O)NC2CC2)no1 | < 6.00 | – | – | – | – | –
CCCCCOc1ccccc1-c1cc(C(=O)NN2CCCCC2)no1 | 6.22 | – | – | – | – | –
CCCCCOc1ccc(-c2cc(C(=O)NC34CC5CC(CC(C5)C3)C4)no2)cc1 | < 6.00 | – | – | – | – | –
CCCCOc1ccccc1-c1cc(C(=O)NC23CC4CC(CC(C4)C2)C3)no1 | 6.43 | 8.54 | > 8 | 2% | < 5.52 | –
CCCOc1ccccc1-c1cc(C(=O)NC23CC4CC(CC(C4)C2)C3)no1 | 7.10 | 8.66 | > 12 | 8% | < 6.00 | –
O=C(NCC12CC3CC(CC(C3)C1)C2)c1cc(-c2ccccc2)on1 | < 6.00 | – | – | – | – | –
CCCCCOc1ccccc1-c1cc(C(=O)NC2CCCC2)no1 | 7.22 | 8.68 | > 16 | 13% | < 6.00 | –
CCCCCOc1ccccc1-c1cc(C(=O)NC2CCCCCCC2)no1 | 7.13 | 8.74 | > 40 | 17% | < 5.52 | –
CCCCCOc1ccccc1-c1cc(C(=O)Nc2ccccc2)no1 | < 6.00 | – | – | – | – | –
CCOc1ccccc1-c1cc(C(=O)NC23CC4CC(CC(C4)C2)C3)no1 | < 6.00 | – | – | – | – | –
CCCCCOc1ccccc1-c1cc(C(=O)NC2CCCCCC2)no1 | 7.22 | 7.95 | > 49 | 34% | < 5.52 | Activity [6]: Non-toxic; Ratio [7]: 12.3; Ratio [8]: 13.2; Activity [9]: inactive; Activity [10]: Active; Activity [11]: 5.4 cm; Activity [12]: Active; Activity [13]: 91.8%
CCCCCOc1ccccc1-c1cc(C(=O)NC23CC4CC(CC2C4)C3)no1 | 8.05 | 8.32 | > 111 | 20% | < 6.00 | Activity [6]: Non-toxic; Ratio [7]: 11.5; Ratio [8]: 19.9; Activity [9]: inactive; Activity [10]: Active; Activity [11]: 5.6 cm; Activity [12]: Active; Activity [13]: 92.8%
CCCCCOc1ccccc1-c1cc(C(=O)NC2CCC2)no1 | 6.39 | 8.36 | > 2 | 46% | < 6.00 | –
O=C(NC12CC3CC(CC(C3)C1)C2)c1cc(-c2ccccc2)on1 | < 6.00 | – | – | – | – | –
CCCCCCCCOc1ccccc1-c1cc(C(=O)NC23CC4CC(CC(C4)C2)C3)no1 | < 6.00 | – | – | – | – | –
CCCCCOc1ccccc1-c1cc(C(=O)N(CC(C)C)CC(C)C)no1 | 7.66 | – | – | – | 7.48 | –
CCCCCCOc1ccccc1-c1cc(C(=O)NC23CC4CC(CC(C4)C2)C3)no1 | 7.52 | 8.47 | > 98 | 17% | < 5.52 | –
CCCCCOc1ccccc1-c1cc(C(=O)NC23CC4CC(CC(C4)C2)C3)no1 | 7.44 | 8.54 | > 83 | 0% | < 5.52 | –
CCCCCCCOc1ccccc1-c1cc(C(=O)NC23CC4CC(CC(C4)C2)C3)no1 | < 6.00 | – | – | – | – | –
CCCCCOc1ccccc1-c1cc(C(=O)NC2CCCCC2)no1 | 7.64 | 8.72 | > 131 | 37% | < 5.52 | –
O=C(NC1C2CC3CC(C2)CC1C3)c1cc(-c2ccccc2)on1 (stereo unspecified) | < 6.00 | – | – | – | – | –
CCCCCOc1cccc(-c2cc(C(=O)NC34CC5CC(CC(C5)C3)C4)no2)c1 | < 6.00 | – | – | – | – | –
CCCCCOc1ccccc1-c1cc(C(=O)NCc2ccccc2)no1 | < 5.52 | – | – | – | – | –
CCCCCOc1ccccc1-c1cc(C(=O)NC2C3CC4CC(C3)CC2C4)no1 (stereo unspecified) | 7.22 | 7.83 | > 49 | 0% | < 5.52 | –
CCCCCOc1ccccc1-c1cc(C(=O)Nc2nnc(C)s2)no1 | < 5.52 | – | – | – | – | –
COc1ccccc1-c1cc(C(=O)NC23CC4CC(CC(C4)C2)C3)no1 | 7.15 | 8.59 | > 42 | – | < 5.52 | –
